Experiments:
IGROV-1 = test: Growth inhibition of human IGROV1 cells after 48 hrs by SRB assay; format: functional; details: IGROV-1, 48 h
Procedure, shortened: (§1)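 NCI five-dose assay against the ~60-cell-line panel (nine cancer types). Tenfold dilutions from 10−4 to 10−8 M were used with continuous 48-h exposure and SRB absorbance readout. Percent growth was computed from time-zero, control and treated absorbances. GI50 is the concentration giving 50% lower net protein increase than controls. Values not reached are reported as beyond the tested range.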

SF-268 = test: Anticancer activity against human SF268 cells assessed as cell growth at 100 uM after 48 hrs by SRB assay; format: functional; details: SF-268, 48 h, read-out: Activity
Procedure, shortened: (§2)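 NCI one-dose primary screen on a three-line panel (breast MCF7, lung NCI-H460, CNS SF-268). Cells were inoculated and preincubated 24–48 h, then exposed to a single concentration of 10−4 M for 48 h. The endpoint was sulforhodamine B protein staining, and results are expressed as percent growth relative to untreated control cells. Negative values denote cytotoxicity.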

[1] = Growth inhibition of human UACC257 cells after 48 hrs by SRB assay; format: functional; details: UACC-257, 48 h
Procedure, shortened: (§3)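 NCI ~60-cell-line five-dose screen. Cells were preincubated 24-48 h, then given compound at 10-fold dilutions from 10^-4 to 10^-8 M with 48 h continuous exposure. SRB protein stain was read by absorbance at time zero, in untreated control and with drug. GI50 was derived from [(Ti-Tz)/(C-Tz)]x100=50, TGI from Ti=Tz, and LC50 from [(Ti-Tz)/Tz]x100=-50.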

NCI-H460 = test: Anticancer activity against human NCI-H460 cells assessed as cell growth at 100 uM after 48 hrs by SRB assay; format: functional; details: NCI-H460, 48 h, read-out: Activity; procedure, shortened: as §2
NCI/ADR-RES = test: Growth inhibition of human NCI/ADR-RES cells after 48 hrs by SRB assay; format: functional; details: for TGI: read-out: pTGI (converted); procedure, shortened: as §1
[2] = Growth inhibition of human EKVX cells after 48 hrs by SRB assay; format: functional; procedure, shortened: as §1
MCF7 = test: Anticancer activity against human MCF7 cells assessed as cell growth at 100 uM after 48 hrs by SRB assay; format: functional; details: MCF7, 48 h, read-out: Activity; procedure, shortened: as §2
[3] = Growth inhibition of human RXF393 cells after 48 hrs by SRB assay; format: functional; details: RXF 393, 48 h; for TGI: read-out: pTGI (converted); procedure, shortened: as §1
SK-MEL-5 = test: Growth inhibition of human SK-MEL-5 cells after 48 hrs by SRB assay; format: functional; details: SK-MEL-5, 48 h; procedure, shortened: as §1
BT-549 = test: Growth inhibition of human BT549 cells after 48 hrs by SRB assay; format: functional; details: BT-549, 48 h; procedure, shortened: as §1
CCRF-CEM = test: Growth inhibition of human CCRF-CEM cells at 10 uM after 48 hrs by SRB assay; format: functional; details: read-out: GI
Procedure, shortened: (§4)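 NCI one-dose screen across roughly 60 human tumour cell lines. Cells were preincubated 24–48 h, then treated with a single 10−5 M concentration for 48 h. Growth was read with the SRB protein-binding dye and reported as percent growth versus untreated controls. Negative values indicate cell kill.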

[4] = Growth inhibition of human […] cells at 10 uM after 48 hrs by SRB assay; format: functional; details: read-out: GI; procedure, shortened: as §4
[5] = Growth inhibition of human UO31 cells at 10 uM after 48 hrs by SRB assay; values are per cent of control; details: UO-31, 48 h
TK-10 = test: Growth inhibition of human TK10 cells after 48 hrs by SRB assay; format: functional; details: TK-10, 48 h; procedure, shortened: as §3
[6] = Growth inhibition of human OVCAR5 cells after 48 hrs by SRB assay; format: functional; details: OVCAR-5, 48 h; procedure, shortened: as §1
ACHN = test: Growth inhibition of human ACHN cells after 48 hrs by SRB assay; format: functional; procedure, shortened: as §1
SF-295 = test: Growth inhibition of human SF295 cells after 48 hrs by SRB assay; format: functional; details: SF-295, 48 h; procedure, shortened: as §1
UACC-62 = test: Growth inhibition of human UACC62 cells after 48 hrs by SRB assay; format: functional; details: UACC-62, 48 h; procedure, shortened: as §3
[7] = Growth inhibition of human HCC2998 cells after 48 hrs by SRB assay; format: functional; details: HCC 2998, 48 h; procedure, shortened: as §1
[8] = Growth inhibition of human […] cells after 48 hrs by SRB assay; format: functional; procedure, shortened: as §1
NCI-H522 = test: Growth inhibition of human NCI-H522 cells after 48 hrs by SRB assay; format: functional; details: NCI-H522, 48 h; procedure, shortened: as §1
U-251 = test: Growth inhibition of human U251 cells after 48 hrs by SRB assay; format: functional; details: U-251, 48 h; procedure, shortened: as §3
HCT-116 = test: Growth inhibition of human HCT116 cells after 48 hrs by SRB assay; format: functional; details: HCT-116, 48 h; procedure, shortened: as §1
786-0 = test: Growth inhibition of human 786-0 cells after 48 hrs by SRB assay; format: functional; details: 786-0, 48 h; procedure, shortened: as §1
A549 = test: Growth inhibition of human A549/ATCC cells after 48 hrs by SRB assay; format: functional; details: A549, 48 h; procedure, shortened: as §1
OVCAR-8 = test: Growth inhibition of human OVCAR8 cells after 48 hrs by SRB assay; format: functional; details: OVCAR-8, 48 h; procedure, shortened: as §1

CC(C)OC(=O)c1cc2ccccc2c(=O)s1
GI50 (IGROV-1): 20.9 µM | TGI (IGROV-1; read-out: pTGI): > 100 µM | growth at 100 µM (SF-268): 69% | GI50 [1]: 19.5 µM | TGI ([1]; read-out: pTGI (converted)): 66.1 µM | growth at 100 µM (NCI-H460): 13% | GI50 (NCI/ADR-RES): 26.9 µM | TGI (NCI/ADR-RES): 69.2 µM | GI50 [2]: 19.1 µM | TGI ([2]; read-out: pTGI (converted)): 52.5 µM | growth at 100 µM (MCF7): 87% | GI50 [3]: 15.1 µM | TGI [3]: 67.6 µM | GI50 (SK-MEL-5): 24.5 µM | TGI (SK-MEL-5; read-out: pTGI (converted)): 49 µM | GI50 (BT-549): 24.5 µM | TGI (BT-549; read-out: pTGI (converted)): 63.1 µM

O=C(Nc1ccc(O)cc1)c1cc2ccccc2c(=O)s1
inhibition of growth at 10 µM (CCRF-CEM): -28% | inhibition of growth at 10 µM [4]: -11% | growth percent at 10 µM [5]: -62.1%

COc1ccc2cc(C(=O)Nc3ccc(F)cc3)sc(=O)c2c1OC
GI50 (TK-10): 15.1 µM | TGI (TK-10; read-out: pTGI (converted)): 33.1 µM | GI50 [6]: 18.6 µM | TGI ([6]; read-out: pTGI (converted)): 61.7 µM | GI50 (ACHN): 7.08 µM | TGI (ACHN; read-out: pTGI (converted)): 26.9 µM | growth at 100 µM (SF-268): 60% | GI50 (SF-295): 18.2 µM | TGI (SF-295; read-out: pTGI (converted)): 51.3 µM | GI50 (UACC-62): 19.5 µM | TGI (UACC-62; read-out: pTGI (converted)): 52.5 µM | GI50 [7]: 14.1 µM | TGI ([7]; read-out: pTGI (converted)): 49 µM | growth at 100 µM (NCI-H460): 11% | GI50 (NCI/ADR-RES): 12.6 µM | TGI (NCI/ADR-RES): > 100 µM | GI50 [8]: 6.76 µM | TGI ([8]; read-out: pTGI (converted)): 22.9 µM | GI50 (NCI-H522): 18.2 µM | TGI (NCI-H522; read-out: pTGI (converted)): 70.8 µM | growth at 100 µM (MCF7): 55% | GI50 [3]: 10.7 µM | TGI [3]: 33.9 µM | GI50 (U-251): 5.5 µM | TGI (U-251; read-out: pTGI (converted)): 20.4 µM | GI50 (HCT-116): 14.1 µM | TGI (HCT-116; read-out: pTGI (converted)): 40.7 µM | GI50 (786-0): 11.5 µM | TGI (786-0; read-out: pTGI (converted)): 41.7 µM | GI50 (A549): 18.6 µM | TGI (A549; read-out: pTGI): > 100 µM | GI50 (OVCAR-8): 12.3 µM | TGI (OVCAR-8; read-out: pTGI (converted)): 67.6 µM
